Activity calls are given as the source filed them. The rule behind the calls is not given here.
Key:
[1] = tested on: HepG2; assay: Increase in glucose consumption in human HepG2 cells assessed as Gx/GDMSO ratio at 25 uM by glucose oxidase assay; type: functional
Procedure, shortened: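 HepG2 glucose consumption screen. Test compounds at 25 μM, metformin at 5 mM. Activity expressed as ratio of glucose consumption to DMSO-treated cells (Gx/G_DMSO).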

[2] = Acute toxicity in Kunming mouse assessed as effect on blood GOT level at 250 to 1000 mg/kg, po administered as single dose measured for 7 days; type: organism-based; details: in vivo, 168 h, dose 250-1000 mg/kg, time 7 day
Procedure, shortened: (§1)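 Kunming mice each received one oral dose at 250, 500, 750 or 1000 mg·kg^-1 and were closely monitored for 7 days. At the end, blood was sampled and GOT, GPT, BUN and CRE were measured […] as liver and kidney function markers.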

[3] = Acute toxicity in Kunming mouse assessed as effect on blood CRE level at 250 to 1000 mg/kg, po administered as single dose measured for 7 days; type: organism-based; details: in vivo, 168 h, dose 250-1000 mg/kg, time 7 day; procedure, shortened: as §1
[4] = tested on: Mus musculus; assay: Antidiabetic activity in KK-Ay mouse assessed as effect on glycosylated haemoglobin level at 50 mg/kg, po for 50 days by glucose oxidase method (reference value: 8.74 +/- 1.08%); type: functional; details: time 50 day
Procedure, shortened: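 Lipogenic-diet KK-Ay mice given 50 or 100 mg/kg compound or 5 mg/kg rosiglitazone orally for 50 days, C57BL/6J as normal controls. Fasting blood glucose, glycosylated haemoglobin, AGE, insulin, HOMA-IR, cholesterol, LDL-c, TG, serum creatinine and BUN determined. Mean ± SD, 8-9 mice per group.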

[5] = tested on: Mus musculus; assay: Antidiabetic activity in KK-Ay mouse assessed as effect on insulin level at 100 mg/kg, […] by ELISA (reference value: 226 +/- 15.5 mU/l); type: functional
[6] = tested on: Mus musculus; assay: Antidiabetic activity in KK-Ay mouse assessed as effect on HOMA-IR level at 50 mg/kg, […] by ELISA (reference value: 137 +/- 18.4); type: functional
[7] = tested on: Mus musculus; assay: Antidiabetic activity in KK-Ay mouse assessed as effect on LDL level at 100 mg/kg, po […] by ELISA (reference value: 1.11 +/- 0.24 mM); type: functional
[8] = tested on: Mus musculus; assay: Antidiabetic activity in KK-Ay mouse assessed as effect on Triglycerides level at 50 mg/kg, […] by ELISA (reference value: 4.01 +/- 1.83 mM); type: functional
[9] = tested on: Mus musculus; assay: Antidiabetic activity in KK-Ay mouse assessed as effect on serum Creatinine level at 50 mg/kg, po for 24 hrs by ELISA (reference value: 124 +/- 35.1 uM); type: functional
[10] = tested on: Mus musculus; assay: Antidiabetic activity in KK-Ay mouse assessed as effect on serum Creatinine level at 100 mg/kg, po for 24 hrs by ELISA (reference value: 124 +/- 35.1 uM); type: functional
[11] = tested on: Mus musculus; assay: Antidiabetic activity in KK-Ay mouse assessed as effect on BUN level at 100 mg/kg, po for 24 hrs by ELISA (reference value: 12.8 +/- 2.97 mM); type: functional
[12] = tested on: Mus musculus; assay: Anti-diabetic activity in overnight fasted diabetic KK-Ay mouse assessed as increase in insulin responsiveness by measuring blood glucose at 50 to 100 mg/kg, po measured after 35 days by insulin tolerance test; type: functional, organism-based; details: dose 50-100 mg/kg, time 35.0 day
Procedure, shortened: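 KK-Ay mice orally treated with 50 or 100 mg/kg compound or 5 mg/kg rosiglitazone, C57BL/6J as normal controls. After 35 days of treatment, oral glucose tolerance test and insulin tolerance test run. Blood glucose plotted against time, AUC calculated. Mean ± SD, 8-9 mice per group.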

[13] = Effect on high fat diet-fed KK-Ay mouse model of obesity and diabetes assessed as food intake at 50 mg/kg, po (reference value: 5.67 +/- 0.55 g/day); type: ADME, organism-based; details: in vivo
Procedure, shortened: (§2)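 KK-Ay mice on lipogenic diet, with C57BL/6J mice as normal controls, dosed orally at 50 or 100 mg/kg (test) or 5 mg/kg (RGZ). Food intake (g/day), water intake (mL/day) and body weight recorded before and after treatment; body weight gain calculated. Mean±SD, 8-9 mice per group.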

[14] = Effect on high fat diet-fed po dosed C57BL/6J mouse model of obesity and diabetes assessed as water intake; type: organism-based; details: in vivo
[15] = Effect on high fat diet-fed KK-Ay mouse model of obesity and diabetes assessed as water intake at 100 mg/kg, po (reference value: 21.2 +/- 4.17 ml/day); type: ADME, organism-based; details: in vivo; procedure, shortened: as §2
[16] = tested on: Mus musculus; assay: Anti-diabetic activity in high fat diet-fed KK-Ay mouse model of obesity and diabetes assessed as reduction in total protein level in urine at 50 to 100 mg/kg, po measured after 24 hrs; type: functional, organism-based; details: dose 50-100 mg/kg
Procedure, shortened: (§3)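 Before study end, 24-h urine collected from C57BL/6J controls and KK-Ay mice (untreated, oral 50 or 100 mg/kg compound, or 5 mg/kg rosiglitazone). Volume, glucose, total protein and microalbumin measured by kits. Mean ± SD, 8-9 mice per group, vs C57BL/6J or untreated KK-Ay.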

[17] = species: Mus musculus; assay: Anti-diabetic activity in high fat diet-fed C57BL/6J mouse model of obesity and diabetes assessed as decrease in microalbumin level in urine measured after 24 hrs; type: functional, organism-based; procedure, shortened: as §3
[18] = tested on: Mus musculus; assay: Anti-diabetic activity in high fat diet-fed KK-Ay mouse model of obesity and diabetes assessed as improved pathological changes in kidney at 50 to 100 mg/kg, po by hematoxylin and eosin staining based histopathological analysis; type: functional, organism-based; details: dose 50-100 mg/kg
Procedure, shortened: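 Mice sacrificed at study end, with KK-Ay given 50 or 100 mg/kg compound or 5 mg/kg rosiglitazone orally and C57BL/6J as normal controls. Kidney and pancreas sections H&E stained, imaged at 200×, pathological changes scored. Mean ± SD of 8-9 mice per group.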

[19] = tested on: HepG2; assay: Increase in glucose consumption in human HepG2 cells at 10 to 40 uM measured after 24 hrs; type: functional, cell-based; details: dose 10-40 µM
Procedure, shortened: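 HepG2 cells treated 24 h at the indicated concentrations; RGZ as reference. Supernatants used for glucose consumption and lactate release; lysed cells used for ATP, normalized to protein content. Mean ± SD of 3 or 4 separate experiments; compared with DMSO.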

[20] = tested on: HepG2; assay: Cytotoxicity against human HepG2 cells upto 160 uM after 24 hrs by MTT assay; type: cell-based; details: hepg2, 24 h
Procedure, shortened: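 HepG2 cells exposed to compound; cell growth measured; CC50 derived from the concentration–growth relationship.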

[21] = Effect on high fat diet-fed C57BL/6J mouse model of obesity and diabetes assessed as food intake; details: in vivo
[22] = tested on: L6; assay: Induction of glycolysis in rat L6 cells assessed as increase in lactate release at 10 to 40 uM measured after 24 hrs; details: dose 10-40 µM
[23] = tested on: HepG2; assay: Induction of glycolysis in human HepG2 cells assessed as increase in lactate release at 10 to 40 uM measured after 24 hrs; details: dose 10-40 µM
[24] = tested on: Mus musculus; assay: Anti-diabetic activity in high fat diet-fed KK-Ay mouse model of obesity and diabetes assessed as reduction in urine glucose level at 50 to 100 mg/kg, po measured after 24 hrs; details: dose 50-100 mg/kg

CCCC[C@@H]1[C@H]2CCCN3CCC[C@@H](CN1S(=O)(=O)c1ccc(C(F)(F)F)cc1)[C@@H]23
Ratio [1]: 1.49 | Activity [2]: Non-Toxic | Activity [3]: Non-Toxic | Activity [4]: 7.07% | Activity [5]: 128 mU/L | Activity [6]: 74.3 | Activity [7]: 0.82 mM | Activity [8]: 2.89 mM | Activity [9]: 88.8 µM | Activity [10]: 70.4 µM | Activity [11]: 12.4 mM | Activity [12]: Active | Activity [13]: 5.2 g/day | Activity [14]: 4.38 mL/day | Activity [15]: 11.9 mL/day | Activity [16]: Active | Activity [17]: inactive | Activity [18]: Active | Activity [19]: Dose-Dependent Effect | Activity [20]: Non-Toxic | Activity [21]: 4.29 g/day | Activity [22]: Dose-Dependent Effect | Activity [23]: Dose-Dependent Effect | Activity [24]: Active

From ChEMBL document CHEMBL4818983, “Structure-activity relationship and hypoglycemic activity of tricyclic matrines with advantage of treating diabetic nephropathy” (Eur J Med Chem, 2020)
